Reference: ChEMBL document CHEMBL4814016, “Balancing potency and basicity by incorporating fluoropyridine moieties: Discovery of a 1-amino-3,4-dihydro-2,6-naphthyridine BACE1 inhibitor that affords robust and sustained central Aβ reduction” (Eur J Med Chem, 2021)
Blank lines part the entries; values can stand above or below the compound they belong to.

Tests used:
hERG (KCNH2) = hERG (KCNH2) (Homo sapiens, UniProt Q12809); test: Inhibition of human ERG at 5 uM by automated patch clamp assay relative to control
In short: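 hERG inhibition measured at 5 µM with an automated patch clamp assay.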

Beta-secretase 1 [1] = target: T1, Beta-secretase 1 (Homo sapiens, UniProt P56817); test: Inhibition of BACE1 (unknown origin) by HTRF assay
In short: (§1)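 The figures are means of at least two determinations. BACE1 activity was measured with a biochemical HTRF assay on an APP-derived peptide substrate. In the cellular assay, secreted Aβ40 from SH-SY5Y neuroblastoma cells transfected with human APP was measured by HTRF, and the IC50 derived from it.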

P-gp (MDR1, ABCB1) = P-gp (MDR1, ABCB1) (Homo sapiens, UniProt P08183); test: Substrate activity at P-gp (unknown origin) transfected in LLC-PK1 cells expressing human MDR1 gene assessed as efflux ratio; format: ADME, cell-based
Beta-secretase 1 [2] = target: T1, Beta-secretase 1; test: Inhibition of BACE1 in human SH-SY5Y cells expressing APP assessed as reduction in Abeta40 by HTRF assay; format: cell-based; in short: as §1
[3] = Dissociation constant, pKa of compound by capillary electrophoresis; format: physicochemical
In short: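 pKa measured by capillary electrophoresis.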

Beta-secretase 1 [4] = target: T1, Beta-secretase 1; test: Inhibition of BACE1 (unknown origin)
[5] = Plasma concentration in Beagle dog at 1 mg/kg, po measured after 7 hrs; format: ADME, organism-based, Canis lupus familiaris
In short: (§2)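 Beagle dogs, n = 3, were given 1 mg/kg orally as a suspension in 0.5% methylcellulose. Plasma and CSF drug concentrations were measured at 3, 7, 10 and 24 h. The CSF ratio is CSF concentration over unbound plasma concentration.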

[6] = Metabolic stability in rat liver microsomes assessed as parent compound remaining measured after 30 mins; format: ADME, Microsome; conditions: read-out: Stabilty
In short: (§3)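 Parent compound remaining (%) measured after 30 min incubation in rat or dog liver microsomes.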

[7] = Clearance in rat at 0.5 mg/kg, iv; format: ADME, organism-based; conditions: in vivo
In short: (§4)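 Single iv dose of 0.5 mg/kg in rats, n = 2. Total clearance and steady-state volume of distribution were taken from the plasma profile.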

[8] = Ratio of drug level in Beagle dog cerebrospinal fluid after 24 hrs to IC50 for inhibition of BACE1 in human SH-SY5Y cells expressing APP assessed as reduction in Abeta40 by HTRF assay; format: cell-based
In short: (§5)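 CSF drug concentration in dogs dosed orally at 1 mg/kg (0.5% methylcellulose suspension) at 10 and 24 h, divided by the cellular Aβ40 HTRF IC50 from SH-SY5Y cells expressing human APP.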

[9] = Oral bioavailability in rat at 1 mg/kg; format: ADME, organism-based; conditions: in vivo
In short: (§6)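 Rats dosed orally at 1 mg/kg, n = 2. Plasma AUC, Cmax and Tmax were taken from the profile. Bioavailability was calculated against an iv dose of 0.5 mg/kg, n = 2.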

[10] = AUC in rat at 1 mg/kg, po; format: ADME, organism-based; parameters: dose 1 mg/kg; conditions: in vivo; in short: as §6
[11] = Fraction unbound in rat serum; format: ADME, cell-free
In short: (§7)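 Fraction unbound measured in rat and dog serum.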

[12] = Cmax in Beagle dog at 1 mg/kg, po; conditions: in vivo
[13] = Plasma concentration in Beagle dog at 1 mg/kg, po measured after 10 hrs; format: ADME, organism-based, Canis lupus familiaris; in short: as §2
[14] = Metabolic stability in Beagle dog liver microsomes assessed as parent compound remaining measured after 30 mins; format: ADME, Canis lupus familiaris, Microsome; conditions: read-out: Stabilty; in short: as §3
[15] = Cmax in rat at 1 mg/kg, po; format: ADME, organism-based; parameters: route oral, dose 1 mg/kg; conditions: in vivo; in short: as §6
[16] = Plasma concentration in Beagle dog at 1 mg/kg, po measured after 24 hrs; format: ADME, organism-based, Canis lupus familiaris; in short: as §2
[17] = Volume of distribution at steady state in rat at 0.5 mg/kg, iv; format: ADME, organism-based; conditions: in vivo, read-out: Vdss; in short: as §4
[18] = Ratio of drug level in brain to plasma in rat at 0.5 mg/kg, iv; format: ADME, organism-based
In short: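 Rats given 0.5 mg/kg iv, n = 2. Result is the total brain-to-plasma concentration ratio (Kp).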

[19] = Ratio of drug level in Cerebrospinal fluid to plasma in Beagle dog at 1 mg/kg, po measured after 10 hrs; format: ADME, organism-based, Canis lupus familiaris, CSF/Plasma; in short: as §2
[20] = Drug concentration in Beagle dog cerebrospinal fluid at 1 mg/kg, po measured after 10 hrs; format: ADME, organism-based, Canis lupus familiaris; conditions: read-out: Ct; in short: as §2
[21] = Tmax in Beagle dog at 1 mg/kg, po; conditions: in vivo
[22] = In vivo inhibition of amyloid beta in Beagle dog cerebrospinal fluid at 1 mg/kg, po measured after 24 hrs by ELISA; format: functional; conditions: Canis lupus familiaris
In short: (§8)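 Beagle dogs, n = 3, received 1 mg/kg orally as a 0.5% methylcellulose suspension. Total Aβ in CSF was measured by ELISA at 10 and 24 h and expressed as % reduction.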

[23] = Drug concentration in Beagle dog cerebrospinal fluid at 1 mg/kg, po measured after 24 hrs; format: ADME, organism-based, Canis lupus familiaris; conditions: read-out: Ct; in short: as §2
[24] = Fraction unbound in Beagle dog serum; format: ADME, cell-free, Canis lupus familiaris; in short: as §7
[25] = In vivo inhibition of amyloid beta in Beagle dog cerebrospinal fluid at 1 mg/kg, po measured after 10 hrs by ELISA; format: functional; conditions: Canis lupus familiaris; in short: as §8
[26] = Tmax in rat at 1 mg/kg, po; format: ADME, organism-based; conditions: in vivo; in short: as §6
[27] = AUC in Beagle dog at 1 mg/kg, po; conditions: in vivo
[28] = Ratio of drug level in Beagle dog cerebrospinal fluid after 10 hrs to IC50 for inhibition of BACE1 in human SH-SY5Y cells expressing APP assessed as reduction in Abeta40 by HTRF assay; format: cell-based; in short: as §5
[29] = Plasma concentration in Beagle dog at 1 mg/kg, po measured after 3 hrs; format: ADME, organism-based, Canis lupus familiaris; in short: as §2
[30] = Ratio of drug level in Cerebrospinal fluid to plasma in Beagle dog at 1 mg/kg, po measured after 24 hrs; format: ADME, organism-based, Canis lupus familiaris, CSF/Plasma; in short: as §2

T1 sequence (P56817 whole entry): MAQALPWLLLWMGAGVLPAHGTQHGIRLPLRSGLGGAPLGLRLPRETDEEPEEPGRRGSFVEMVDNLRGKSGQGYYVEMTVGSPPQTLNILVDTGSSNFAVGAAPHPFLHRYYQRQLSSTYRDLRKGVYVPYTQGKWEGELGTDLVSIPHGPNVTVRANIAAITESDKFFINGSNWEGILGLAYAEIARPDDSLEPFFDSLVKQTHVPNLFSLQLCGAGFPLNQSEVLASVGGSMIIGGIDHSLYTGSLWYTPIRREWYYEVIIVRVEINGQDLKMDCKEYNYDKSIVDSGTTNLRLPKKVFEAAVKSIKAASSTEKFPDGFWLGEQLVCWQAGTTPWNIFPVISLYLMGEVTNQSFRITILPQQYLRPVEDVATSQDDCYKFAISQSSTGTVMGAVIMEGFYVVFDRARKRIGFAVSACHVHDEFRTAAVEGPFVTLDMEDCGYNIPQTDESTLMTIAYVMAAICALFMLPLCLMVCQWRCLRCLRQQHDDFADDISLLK
Chain of hERG (KCNH2) (Q12809 whole entry): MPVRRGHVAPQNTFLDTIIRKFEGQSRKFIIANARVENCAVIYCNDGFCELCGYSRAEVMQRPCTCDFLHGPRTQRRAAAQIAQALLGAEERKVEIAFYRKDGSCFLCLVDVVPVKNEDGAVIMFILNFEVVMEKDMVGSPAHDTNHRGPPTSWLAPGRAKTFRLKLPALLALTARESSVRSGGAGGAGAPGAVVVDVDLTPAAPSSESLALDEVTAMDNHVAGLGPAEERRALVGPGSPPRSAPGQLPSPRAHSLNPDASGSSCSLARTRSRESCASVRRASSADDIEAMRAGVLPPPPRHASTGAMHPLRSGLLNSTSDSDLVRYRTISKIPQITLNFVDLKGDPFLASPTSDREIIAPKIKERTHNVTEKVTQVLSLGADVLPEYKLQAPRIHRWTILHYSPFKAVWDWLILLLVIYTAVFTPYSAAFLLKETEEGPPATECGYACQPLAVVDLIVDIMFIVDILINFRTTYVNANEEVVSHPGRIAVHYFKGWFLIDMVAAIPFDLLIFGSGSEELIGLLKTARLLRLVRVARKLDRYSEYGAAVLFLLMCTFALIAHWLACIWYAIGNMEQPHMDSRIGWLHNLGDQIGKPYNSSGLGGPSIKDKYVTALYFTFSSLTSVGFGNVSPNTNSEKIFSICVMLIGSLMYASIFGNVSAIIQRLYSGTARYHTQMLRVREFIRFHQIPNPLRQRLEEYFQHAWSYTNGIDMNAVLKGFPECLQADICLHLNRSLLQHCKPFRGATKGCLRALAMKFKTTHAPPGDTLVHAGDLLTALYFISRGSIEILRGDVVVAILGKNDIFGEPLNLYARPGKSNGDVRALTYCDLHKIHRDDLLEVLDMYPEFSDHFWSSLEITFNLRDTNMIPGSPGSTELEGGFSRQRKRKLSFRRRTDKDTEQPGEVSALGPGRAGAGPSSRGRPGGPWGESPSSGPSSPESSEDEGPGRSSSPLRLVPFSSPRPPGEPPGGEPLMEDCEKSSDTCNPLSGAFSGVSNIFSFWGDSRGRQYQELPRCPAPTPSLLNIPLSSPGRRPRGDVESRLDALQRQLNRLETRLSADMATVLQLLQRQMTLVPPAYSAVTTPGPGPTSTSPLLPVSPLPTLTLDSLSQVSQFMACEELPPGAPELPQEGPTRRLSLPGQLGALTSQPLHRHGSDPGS
Chain of P-gp (MDR1, ABCB1) (P08183 whole entry): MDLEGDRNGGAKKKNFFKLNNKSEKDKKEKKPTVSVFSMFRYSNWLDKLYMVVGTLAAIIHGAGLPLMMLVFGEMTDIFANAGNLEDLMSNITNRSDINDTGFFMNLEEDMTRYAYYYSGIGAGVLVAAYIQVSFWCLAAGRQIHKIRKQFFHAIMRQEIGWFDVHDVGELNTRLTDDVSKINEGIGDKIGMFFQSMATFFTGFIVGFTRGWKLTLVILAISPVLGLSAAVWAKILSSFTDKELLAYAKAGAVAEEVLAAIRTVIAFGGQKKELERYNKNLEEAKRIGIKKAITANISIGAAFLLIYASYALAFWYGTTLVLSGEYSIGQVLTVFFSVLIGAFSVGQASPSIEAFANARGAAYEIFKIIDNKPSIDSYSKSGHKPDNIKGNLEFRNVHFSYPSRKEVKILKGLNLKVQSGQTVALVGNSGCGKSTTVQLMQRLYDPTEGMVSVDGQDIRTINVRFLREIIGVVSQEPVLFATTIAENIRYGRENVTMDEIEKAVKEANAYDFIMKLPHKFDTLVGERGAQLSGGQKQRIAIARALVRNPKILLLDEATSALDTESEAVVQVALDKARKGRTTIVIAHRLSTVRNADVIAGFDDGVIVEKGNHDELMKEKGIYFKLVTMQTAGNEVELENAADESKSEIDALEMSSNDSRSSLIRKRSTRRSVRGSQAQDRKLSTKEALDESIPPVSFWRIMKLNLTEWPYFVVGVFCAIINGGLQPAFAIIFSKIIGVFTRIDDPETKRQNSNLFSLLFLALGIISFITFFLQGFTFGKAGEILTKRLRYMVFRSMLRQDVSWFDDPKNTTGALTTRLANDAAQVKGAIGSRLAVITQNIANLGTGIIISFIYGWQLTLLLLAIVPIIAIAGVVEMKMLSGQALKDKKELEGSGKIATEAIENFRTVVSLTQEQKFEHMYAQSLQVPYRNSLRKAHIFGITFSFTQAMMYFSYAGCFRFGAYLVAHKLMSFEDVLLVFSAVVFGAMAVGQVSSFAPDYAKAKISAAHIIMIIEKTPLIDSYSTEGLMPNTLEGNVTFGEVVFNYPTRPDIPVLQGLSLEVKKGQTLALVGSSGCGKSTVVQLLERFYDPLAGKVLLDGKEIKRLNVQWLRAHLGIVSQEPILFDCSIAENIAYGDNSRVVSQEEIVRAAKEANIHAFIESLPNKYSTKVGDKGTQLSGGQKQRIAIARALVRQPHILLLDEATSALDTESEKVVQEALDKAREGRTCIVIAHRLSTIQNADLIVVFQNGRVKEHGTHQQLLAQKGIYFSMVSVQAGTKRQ

Structure (SMILES): CC1(c2cc(NC(=O)c3ccc(C#N)cn3)ccc2F)N=C(N)c2ccccc2O1 (configuration not stated)
IC50 (Beta-secretase 1 [4]): 82 nM

Structure (SMILES): CC1(c2cc(NC(=O)c3ccc(C#N)cn3)ccc2F)Cc2cncc(F)c2C(N)=N1 (configuration not stated)
inhibition at 5 µM (hERG (KCNH2)): 92% | IC50 (Beta-secretase 1 [1]): 118 nM | IC50 (Beta-secretase 1 [2]): 11 nM | pKa [3]: 7.3

Structure (SMILES): CC1(c2cc(NC(=O)c3ccc(C#N)cn3)ccc2F)Cc2c(ccnc2F)C(N)=N1 (configuration not stated)
IC50 (Beta-secretase 1 [1]): 14 nM | IC50 (Beta-secretase 1 [2]): 0.36 nM

Structure (SMILES): CC1(c2cc(NC(=O)c3ccc(C#N)cn3)ccc2F)Cc2c(F)cncc2C(N)=N1 (configuration not stated)
inhibition at 5 µM (hERG (KCNH2)): 72% | IC50 (Beta-secretase 1 [1]): 12 nM | efflux ratio (P-gp (MDR1, ABCB1)): 13 | IC50 (Beta-secretase 1 [2]): 0.25 nM | pKa [3]: 7.6

Structure (SMILES): C[C@@]1(c2cc(NC(=O)c3ccc(C#N)cn3)ccc2F)Cc2c(ccnc2F)C(N)=N1
inhibition at 5 µM (hERG (KCNH2)): 88% | concentration at 7 h [5]: 65 ng/mL | remaining at 0.5 h [6]: 22% | clearance [7]: 45 mL/min/kg | Ratio [8]: 3 | bioavailability [9]: 33% | AUC [10]: 122 ng·h/mL | fraction unbound [11]: 0.15 | Cmax [12]: 78 ng/mL | concentration at 10 h [13]: 64 ng/mL | remaining at 0.5 h [14]: 93% | Cmax [15]: 9 ng/mL | concentration at 24 h [16]: 47 ng/mL | IC50 (Beta-secretase 1 [1]): 9.1 nM | Vd [17]: 14 L/kg | Kp [18]: 0.28 | Kp at 10 h [19]: 0.07 | concentration at 10 h [20]: 0.56 ng/mL | Tmax [21]: 4.3 h | efflux ratio (P-gp (MDR1, ABCB1)): 13 | inhibition in vivo at 1 mg/kg [22]: 47% | concentration at 24 h [23]: 0.52 ng/mL | IC50 (Beta-secretase 1 [2]): 0.41 nM | fraction unbound [24]: 0.14 | inhibition in vivo at 1 mg/kg [25]: 49% | Tmax [26]: 4 h | AUC [27]: 3890 ng·h/mL | Ratio [28]: 3.3 | pKa [3]: 8.2 | concentration at 3 h [29]: 72 ng/mL | Kp at 24 h [30]: 0.083

More lines, main results first:

IC50 (Beta-secretase 1 [1]): 21 nM | efflux ratio (P-gp (MDR1, ABCB1)): 37 | IC50 (Beta-secretase 1 [2]): 1.5 nM | pKa [3]: 9
Structure (SMILES): CC1(c2cc(NC(=O)c3ccc(C#N)cn3)ccc2F)Cc2cnccc2C(N)=N1 (configuration not stated)
inhibition at 5 µM (hERG (KCNH2)): 85%

IC50 (Beta-secretase 1 [2]): 4.1 nM | pKa [3]: 9.4
Structure (SMILES): CC1(c2cc(NC(=O)c3ccc(C#N)cn3)ccc2F)Cc2ncccc2C(N)=N1 (configuration not stated)

IC50 (Beta-secretase 1 [1]): 394 nM | IC50 (Beta-secretase 1 [2]): 26 nM | pKa [3]: 9.8
Structure (SMILES): CC1(c2cc(NC(=O)c3ccc(C#N)cn3)ccc2F)Cc2cccnc2C(N)=N1 (configuration not stated)

IC50 (Beta-secretase 1 [1]): 8.1 nM | IC50 (Beta-secretase 1 [2]): 1.3 nM | pKa [3]: 9.5
Structure (SMILES): CC1(c2cc(NC(=O)c3ccc(C#N)cn3)ccc2F)Cc2ccncc2C(N)=N1 (configuration not stated)
inhibition at 5 µM (hERG (KCNH2)): 83%
